Only some compounds are listed: those with a hit (about 2.6% of all), similar ones and a draw of the others.
mABHD4 FP – inhibitors of mouse ABHD4 | purified mABHD4, FP-Rh probe fluorescence polarization | inhibition, % at 8.92 µM | actives 0.54% (n = 370,000);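 active = inhibition exceeding the mean over every tested compound plus 3 SD, cut at about 30% in these data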;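 also: 0% = plate median of compound wells and 100% = S159A mutant with DMSO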
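Doses – 8.92 µM, single dose · Material – wild-type mouse ABHD4 protein · Replication – single well per compound (singlicate) · Measure – percent inhibition of probe binding, normalized to plate controls · Schedule – 45 min compound pre-incubation plus 60 min probe step, 25 °C · Detection – fluorescence polarization with parallel and perpendicular emission, 525/598 nm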
PRMT1 inh – PRMT1 (human) inhibition, primary screen. inhibition, % at 2.79 µM. actives 1.3% (n = 370,000). AID 652257. Q99873. recombinant PRMT1, activity-based probe fluorescence polarization;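 active = inhibition above about 21% made by adding two undisclosed values, limit read from the data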
TCR-CD3 inh – blocks the human TCR-CD3 interaction | TAMRA-labeled TCR probe fluorescence, biochemical | inhibition, % at 9.4 µM | actives 0.37% (n = 360,000);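 also: recombinant mutant TCR 2C K166C tagged with TAMRA read by polarization; 0% = receptor in buffer alone and 100% = receptor with positive control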
SIAE inh – inhibitors of human sialic acid acetylesterase SIAE; Q9HAT2; SIAE FP-Rh probe binding, fluorescence polarization; inhibition, % at 9.66 µM; actives 0.69% (n = 370,000); AID 1053197;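 active = inhibition above a cutoff: mean of compounds within the control limits plus 3 SD of those, cut at about 17% in these data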;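 also: 0% = plate median of compound wells and 100% = probe without SIAE protein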
Target sequence (Q9HAT2 whole entry, looked up): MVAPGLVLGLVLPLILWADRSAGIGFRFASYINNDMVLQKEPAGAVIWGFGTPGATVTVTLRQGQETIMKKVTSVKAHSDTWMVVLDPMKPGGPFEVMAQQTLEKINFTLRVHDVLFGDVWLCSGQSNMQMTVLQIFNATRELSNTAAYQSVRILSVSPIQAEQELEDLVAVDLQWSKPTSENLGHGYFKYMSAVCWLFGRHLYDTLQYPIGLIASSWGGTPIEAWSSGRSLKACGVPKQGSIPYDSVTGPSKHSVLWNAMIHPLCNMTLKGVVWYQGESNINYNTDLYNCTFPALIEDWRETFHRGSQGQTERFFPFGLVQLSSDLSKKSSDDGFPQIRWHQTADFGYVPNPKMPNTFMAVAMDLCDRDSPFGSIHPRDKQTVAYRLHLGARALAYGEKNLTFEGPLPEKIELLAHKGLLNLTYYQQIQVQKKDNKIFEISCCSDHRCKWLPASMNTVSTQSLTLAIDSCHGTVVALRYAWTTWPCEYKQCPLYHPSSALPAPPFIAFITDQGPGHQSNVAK
HTRA1 inh – blocks human HTRA1 serine peptidase; Q92743; recombinant HTRA1, FP-rhodamine activity-based probe, fluorescence polarization; inhibition, % at 5.96 µM; actives 0.5% (n = 340,000); AID 504803; in the data active = inhibition above about 36%;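 also: 0% = enzyme with DMSO and 100% = wells lacking enzyme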
HTRA1 inh conf – confirmation of human HTRA1 inhibitors. shares compounds with HTRA1 inh. recombinant HTRA1, FP-rhodamine activity-based probe, fluorescence polarization. inhibition, % at 5.96 µM. actives 66% (n = 1,600). AID 540248;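 active = mean inhibition over three repeats above a set limit taken from the earlier primary screen, cut at about 37% in these data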;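 also: 0% = HTRA1 with DMSO and 100% = wells lacking HTRA1; inhibitors block probe binding so polarization drops and inhibition rises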
BSA probe FL – counter-screen for TCR-CD3 interaction inhibitors: BSA probe; shares compounds with TCR-CD3 inh; TAMRA-labeled BSA probe fluorescence counterscreen; inhibition, % at 9.4 µM; actives 10% (n = 1,200); in the data active = inhibition above about 23%;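 also: 0% = buffer low control and 100% = reference high control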
TCR-CD3 conf – TCR-CD3 interaction inhibition, confirmation; TAMRA-labeled TCR probe fluorescence binding assay; shares compounds with TCR-CD3 inh; actives 48% (n = 1,200); AID 652036; inhibition, % at 9.4 µM
Numbers without * were called inactive; nt = no result given. Rule as the data show it, unless noted: active = inhibition above about 19%; inactive = the rest.

SMILES | mABHD4 FP | PRMT1 inh | TCR-CD3 inh | SIAE inh | HTRA1 inh | HTRA1 inh conf | others
Oc1ccc(-c2csc(-c3cccnc3)n2)cc1O | 11 | 7 | 22* | -4 | 37* | 47* | BSA probe FL=-8;TCR-CD3 conf=16
COc1ccc2ccc(OCC(=O)Nc3cc(C)on3)cc2c1 | -4 | -2 | -4 | -8 | 1 | nt
O=C1C=CC(=O)C(CNc2ccc(C(=O)OCc3ccccc3)cc2)=C1 | 36* | 11 | 10 | 6 | 42* | 18
CCN(CC)c1ccc(N)cc1S(=O)(=O)Nc1ccc(OC)cc1 | 3 | 7 | -1 | 4 | 7 | nt
CCN1c2ccccc2N(C)C1(C)c1ccccc1 (stereo unspecified) | nt | nt | nt | nt | 42* | 8
Cc1ccc2c(c1)c(=O)c1c3n2CCN(C(=O)CCl)C3CC1 (stereo unspecified) | 21 | 10 | 2 | 6 | 48* | 19
Cc1ccc(CN2CC(C(=O)N(C)CC(=O)Nc3cccc(F)c3)CC2=O)cc1 (stereo unspecified) | 9 | 5 | -6 | -6 | 3 | nt
CC1CC(=O)Nc2ccccc2N1C(=O)COc1cc(Cl)ccc1Cl (stereo unspecified) | -12 | 5 | 0 | -2 | 0 | nt
CC(=O)Oc1cccc(N2C(=O)C3C(C2=O)C2C=CC3C23CC3)c1 (stereo unspecified) | 2 | 2 | -2 | 6 | 4 | nt
COc1cc(OC)c(OC)cc1CN1CCN(C(=O)CC(C)C)CC1 | 7 | 2 | 9 | 1 | 6 | nt
CN(C)CCCNC(=O)c1ccc(-c2cc(O)c3ncccc3c2)cc1 | 11 | -3 | -9 | 0 | 69* | 85*
O=c1oc2ccccc2c2oc3cc(O)c(O)cc3c12 | 55* | 5 | 21* | 3 | 82* | 77* | BSA probe FL=-3;TCR-CD3 conf=31*
COc1cccc(/C=C2\SC(=S)N(CCC(=O)NNC(=O)c3ccccc3OC)C2=O)c1 | 3 | -2 | 41* | 5 | 39* | 33 | BSA probe FL=1;TCR-CD3 conf=22*
CCn1c(CSc2nc3ccccc3s2)nnc1SCC(=O)c1ccc(O)c(O)c1 | 20 | 16 | 23* | -6 | 55* | 86* | BSA probe FL=-18;TCR-CD3 conf=29*
COCC(=O)N1CCN(C(=O)C(=O)c2cccc(C(F)(F)F)c2)CC1 | -7 | 4 | -2 | -8 | nt | nt
O=C(O)c1cccc2cccc(-c3c4ccc(=O)c(O)c-4oc4c(O)c(O)ccc34)c12 | 48* | 32* | 66* | 36* | 50* | 50* | BSA probe FL=-21;TCR-CD3 conf=68*
CCCCn1c(N)c(N(CCOC)C(=O)CSCc2ccc(C)cc2)c(=O)[nH]c1=O | 3 | 1 | 4 | -6 | -4 | nt
CCC[n+]1c(C)sc2c3c(ccc21)CCCC3 | nt | nt | nt | nt | 46* | 50*
O=C1CC(Nc2ccc(N3CCOCC3)cc2)C(=O)N1Cc1ccccc1 (stereo unspecified) | 49* | 12 | 18 | 18* | 49* | 12
CCc1ccc(S(=O)(=O)/N=C2\C=C(Nc3ccc(O)cc3)C(=O)c3ccccc32)cc1 | nt | nt | nt | nt | 78* | 80*
O=C(N/N=C/c1cccnc1)c1cc(O)c(O)c(O)c1 | 22 | 14 | 32* | 1 | 45* | 12 | BSA probe FL=-6;TCR-CD3 conf=20*
CCN(C(=O)COC(=O)c1ccc2c(c1)OCO2)c1c(N)n(Cc2ccccc2)c(=O)[nH]c1=O | -11 | 2 | 4 | -1 | -3 | nt
Oc1ccc(-c2csc(Nc3ncccn3)n2)cc1O | 14 | 9 | 32* | -2 | 54* | 59* | BSA probe FL=-19;TCR-CD3 conf=17
COc1ccc2[nH]c3c(c2c1)CCN1C(=O)C(CC(=O)NCCCn2ccnc2)C[C@H](C(=O)N2CCCCC2)[C@@]31CCc1ccccc1 (stereo partly specified) | 5 | 7 | -5 | 4 | -6 | nt
Cc1ccc(C)c(OCC(=O)Nc2ccc(S(=O)(=O)Nc3ncccn3)cc2)c1 | 0 | 4 | -5 | -5 | -5 | nt
SMILES | mABHD4 FP | PRMT1 inh | TCR-CD3 inh | SIAE inh | HTRA1 inh | HTRA1 inh conf | others
Cc1ccc(-n2nnc3c(=O)n(CC(N)=O)cnc32)cc1 | 4 | -2 | -1 | 3 | 2 | nt
O=C(NNC(=O)c1ccccc1O)c1ccc(Cl)c(S(=O)(=O)N2CCc3ccccc32)c1 | -26 | 2 | 28* | -1 | 50* | 50* | BSA probe FL=-6;TCR-CD3 conf=16
CCn1c(/C=C/c2ccc(O)c(O)c2)nc2ccccc2c1=O | 27 | 4 | 14 | -7 | 59* | 112*
N#Cc1c(NC(=S)NC(=O)c2ccccc2)sc2c1CCC2 | -3 | 11 | 3 | 9 | -4 | nt
C/C(=N\Nc1nc(-c2cc(C)ccc2C)cs1)c1cc2c(ccc3ccccc32)oc1=O | 15 | 7 | -3 | -1 | 53* | 12
Oc1cc(Nc2ccncc2)cc2cccnc12 | -3 | 2 | 5 | 4 | 43* | 37*
Fc1ccccc1-c1nc(-c2ccc(-c3nn[nH]n3)cc2)no1 | -22 | 6 | 0 | -42 | -29 | nt
CN(C)S(=O)(=O)c1ccc(Cl)c(NC(=O)COC(=O)/C=C/c2cnc3ccccc3n2)c1 | 0 | 6 | -9 | -8 | 6 | nt
CC(=O)Oc1cc(C(=O)OCC(=O)N2CCc3ccccc3C2)cc(OC(C)=O)c1OC(C)=O | 26 | 7 | 45* | 12 | 59* | 83* | BSA probe FL=-18;TCR-CD3 conf=15
CC(C)NC(=O)N(C)C[C@H]1Oc2ccc(NC(=O)c3ccncc3)cc2C(=O)N([C@H](C)CO)C[C@@H]1C | -1 | 3 | -7 | -2 | 4 | nt
COc1ccc(Br)cc1CNc1ccc2[nH]c(=O)[nH]c2c1 | 10 | 10 | -2 | 13 | 12 | nt
COc1cccc(CNc2ccc(N3CCCCC3)cc2)c1OC | 25 | 2 | -5 | 10 | 59* | 7
COc1cccc2cc(C(=O)N3CCN(C(=O)c4ccco4)CC3)c(=O)oc12 | -1 | 0 | -1 | 1 | -3 | nt
O=C(CCCN1C(=O)/C(=C/c2cccs2)SC1=S)NNC(=O)c1ccccc1O | 8 | -3 | 31* | -9 | 57* | 72* | BSA probe FL=-5;TCR-CD3 conf=31*
CCCN(CC1CC1)C(=O)c1oc(=O)c2ccccc2c1-c1ccc(C)cc1 | 0 | 1 | nt | 1 | nt | nt
CCC(=O)NC(c1cccs1)c1cc(Cl)c2cccnc2c1O (stereo unspecified) | 8 | -6 | 1 | 17 | 54* | 65*
Cc1ccc(CNC(=O)c2ccc(S(=O)(=O)N3CCCCC3)cc2)cc1 | 6 | -3 | 1 | -1 | -1 | nt
COc1ccc(/C=C/C(=O)Nc2ccc(N3CCOCC3)cc2)cc1 | 7 | -1 | 5 | -2 | -1 | nt
CCCCCCCCN1C(=O)[C@@H](CC(=O)NCCCCc2ccccc2)C[C@@]2(C(=O)OC)C1=C[C@H](COCc1ccccc1)O[C@@H]2C | 0 | -2 | nt | -2 | nt | nt
